≈ marks a conversion by molar mass, not a printed value.

What all share (type): functional
The subject of assay [1] is Escherichia coli. Nature of the assay: Antimicrobial activity against Escherichia coli DH5-alpha pYW1 transformants expressing KPC2 gene by agar dilution method. The conditions noted are these: DH5alpha. The method, boiled down:
(§1)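 Agar dilution MIC testing run per CLSI (formerly NCCLS) guidelines. Where an agent was combined with clavulanic acid, the clavulanic acid was held at a fixed 4 μg/ml.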

Assay [2] has as its system Escherichia coli. In words: Antimicrobial activity against Escherichia coli DH5-alpha with pGEM-T EASY expressing TEM1 gene by agar dilution method. Conditions: DH5alpha. The method, boiled down: as §1
On the technique in general: In agar dilution the substance is mixed into plates at graded concentrations.

Assay [3] deals with Escherichia coli. In words: Antimicrobial activity against Escherichia coli DH5-alpha with pYW2 expressing KPC2 and TEM1 gene by agar dilution method. Conditions: DH5alpha. The method, boiled down: as §1
The next assay deals with Klebsiella pneumoniae. Nature of the assay: Antimicrobial activity against carbapenem-resistant Klebsiella pneumoniae ZR01 from patient sputum by agar dilution method. The method, boiled down: as §1
The subject of assay [4] is Escherichia coli. In words: Antimicrobial activity against Escherichia coli DH5alpha by agar dilution method. The method, boiled down: as §1

By MIC is commonly meant the lowest concentration found to suppress growth. Regarding `NCC[C@H](O)C(=O)N[C@@H]1C[C@H](N)[C@@H](O[C@H]2O[C@H](CN)[C@@H](O)[C@H](O)[C@H]2O)[C@H](O)[C@H]1O[C@H]1O[C@H](CO)[C@@H](O)[C@H](N)[C@H]1O` [AMIKACIN], the MIC in the assay with Escherichia coli [1] is 1 µg/mL (≈ 1.71 µM); in the assay on Escherichia coli [2], 1 µg/mL (≈ 1.71 µM); against Escherichia coli [3] it was 1 µg/mL (≈ 1.71 µM); in the assay on Klebsiella pneumoniae it was greater than 256 µg/mL; with Escherichia coli [4] it was 1 µg/mL (≈ 1.71 µM).
As to `C[C@H]1[C@H](NC(=O)/C(=N\OC(C)(C)C(=O)O)c2csc(N)n2)C(=O)N1S(=O)(=O)O` [AZTREONAM], the minimal inhibitory concentration (MIC) with Escherichia coli [1] was 32 µg/mL (≈ 73.5 µM); against Escherichia coli [3], 64 µg/mL (≈ 147 µM); against Klebsiella pneumoniae, greater than 256 µg/mL.
With `CO/N=C(\C(=O)N[C@@H]1C(=O)N2C(C(=O)[O-])=C(C[N+]3(C)CCCC3)CS[C@H]12)c1csc(N)n1` [CEFEPIME], the MIC in the assay on Escherichia coli [1] is 2 µg/mL (≈ 4.16 µM); with Escherichia coli [2], 0.125 µg/mL (≈ 0.26 µM); with Klebsiella pneumoniae, greater than 256 µg/mL; against Escherichia coli [4] it was 0.032 µg/mL (≈ 0.0666 µM).
As to `CO/N=C(\C(=O)N[C@@H]1C(=O)N2C(C(=O)O)=C(COC(C)=O)CS[C@H]12)c1csc(N)n1` [CEFOTAXIME], the MIC with Escherichia coli [1] was 4 µg/mL (≈ 8.78 µM); in the assay with Escherichia coli [2], 0.094 µg/mL (≈ 0.206 µM); against Escherichia coli [3], 32 µg/mL (≈ 70.3 µM); in the assay with Klebsiella pneumoniae, greater than 256 µg/mL; with Escherichia coli [4], 0.094 µg/mL (≈ 0.206 µM).
Take `CC(C)(O/N=C(\C(=O)N[C@@H]1C(=O)N2C(C(=O)[O-])=C(C[n+]3ccccc3)CS[C@H]12)c1csc(N)n1)C(=O)O` [CEFTAZIDIME]: the MIC in the assay with Escherichia coli [1] was 4 µg/mL (≈ 7.32 µM); against Escherichia coli [2], 0.5 µg/mL (≈ 0.915 µM); against Escherichia coli [3] it was 32 µg/mL (≈ 58.5 µM); with Klebsiella pneumoniae, greater than 256 µg/mL; with Escherichia coli [4] it was 0.25 µg/mL (≈ 0.457 µM).
Take `CO/N=C(\C(=O)N[C@@H]1C(=O)N2C(C(=O)O)=C(CSc3nc(=O)c(O)nn3C)CS[C@H]12)c1csc(N)n1` [CEFTRIAXONE]: the MIC is 8 µg/mL (≈ 14.4 µM) against Escherichia coli [1]; 0.094 µg/mL (≈ 0.169 µM) against Escherichia coli [2]; 64 µg/mL (≈ 115 µM) against Escherichia coli [3]; greater than 256 µg/mL in the assay on Klebsiella pneumoniae; 0.094 µg/mL (≈ 0.169 µM) in the assay on Escherichia coli [4].
`O=C(O)c1cn(C2CC2)c2cc(N3CCNCC3)c(F)cc2c1=O` [CIPROFLOXACIN] gave an MIC against Klebsiella pneumoniae greater than 32 µg/mL.
For the molecule `C[C@@H](O)[C@H]1C(=O)N2C(C(=O)O)=C(S[C@@H]3CN[C@H](C(=O)Nc4cccc(C(=O)O)c4)C3)[C@H](C)[C@H]12` [ERTAPENEM], the minimum inhibitory concentration (MIC) was 0.5 µg/mL (≈ 1.05 µM) against Escherichia coli [1]; 0.012 µg/mL (≈ 0.0252 µM) in the assay on Escherichia coli [2]; 2 µg/mL (≈ 4.21 µM) in the assay on Escherichia coli [3]; greater than 256 µg/mL in the assay with Klebsiella pneumoniae; 0.008 µg/mL (≈ 0.0168 µM) with Escherichia coli [4].
Turning to `C[C@@H](O)[C@H]1C(=O)N2C(C(=O)O)=C(SCCNC=N)C[C@H]12` [IMIPENEM ANHYDROUS], the minimum inhibitory concentration (MIC) with Escherichia coli [1] is 4 µg/mL (≈ 13.4 µM); against Escherichia coli [3], 8 µg/mL (≈ 26.7 µM); in the assay on Klebsiella pneumoniae it was greater than 32 µg/mL.
Regarding `C[C@@H](O)[C@H]1C(=O)N2C(C(=O)O)=C(S[C@@H]3CN[C@H](C(=O)N(C)C)C3)[C@H](C)[C@H]12` [MEROPENEM], the minimal inhibitory concentration (MIC) is 4 µg/mL (≈ 10.4 µM) in the assay with Escherichia coli [1]; 0.06 µg/mL (≈ 0.156 µM) against Escherichia coli [2]; 4 µg/mL (≈ 10.4 µM) with Escherichia coli [3]; greater than 32 µg/mL against Klebsiella pneumoniae; 0.06 µg/mL (≈ 0.156 µM) in the assay on Escherichia coli [4].
In the case of `CO[C@H]1/C=C/O[C@@]2(C)Oc3c(C)c(O)c4c(O)c(c(/C=N/N5CCN(C)CC5)c(O)c4c3C2=O)NC(=O)/C(C)=C\C=C\[C@H](C)[C@H](O)[C@@H](C)[C@@H](O)[C@@H](C)[C@H](OC(C)=O)[C@@H]1C` [RIFAMPIN], the minimal inhibitory concentration (MIC) with Escherichia coli [1], in the assay with Escherichia coli [2], against Escherichia coli [3], in the assay with Klebsiella pneumoniae and in the assay on Escherichia coli [4] was 16 µg/mL (≈ 19.4 µM) in each case.
COLISTIN: the MIC in the assay on Escherichia coli [1], with Escherichia coli [2], with Escherichia coli [3], in the assay on Klebsiella pneumoniae and in the assay on Escherichia coli [4] was 0.5 µg/mL throughout.
For POLYMYXIN B, the minimum inhibitory concentration (MIC) stood at 1 µg/mL against Escherichia coli [1]; 1 µg/mL in the assay with Escherichia coli [2]; 1 µg/mL against Escherichia coli [3]; 2 µg/mL in the assay with Klebsiella pneumoniae; 1 µg/mL against Escherichia coli [4].
